Source: PubChem BioAssay (Johns Hopkins Ion Channel Center)
KCNK3 inh – human KCNK3 channel inhibitors, primary screen, CHO cells, FluxOR thallium flux, B-score; Potassium channel subfamily K member 3 (Homo sapiens), O14649; FluxOR fluorescence; hits give low values; B-score at 10 µM; hit rate 0.84% among 340,000; AID 602410, 2012;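 active means B-score under library mean minus 4 SD, starting fluorescence ratio at most library mean plus 5 SD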;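 further: more negative B-score means stronger inhibition of thallium flux through KCNK3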
Target sequence (O14649 whole entry, looked up): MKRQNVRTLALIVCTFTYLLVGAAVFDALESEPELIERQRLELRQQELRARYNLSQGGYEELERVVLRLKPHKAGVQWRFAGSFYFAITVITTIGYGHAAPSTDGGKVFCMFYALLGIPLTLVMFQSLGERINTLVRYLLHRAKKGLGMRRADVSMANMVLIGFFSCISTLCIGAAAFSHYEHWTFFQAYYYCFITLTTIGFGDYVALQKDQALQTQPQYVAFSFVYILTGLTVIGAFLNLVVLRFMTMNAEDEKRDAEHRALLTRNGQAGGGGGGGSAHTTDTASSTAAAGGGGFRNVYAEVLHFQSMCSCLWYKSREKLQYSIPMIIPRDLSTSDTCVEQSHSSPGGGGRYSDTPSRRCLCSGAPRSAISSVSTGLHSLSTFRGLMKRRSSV
KCNQ1 pot – potentiators or activators of KCNQ1 channel, primary screen, cell-based, thallium flux, high-throughput; Potassium voltage-gated channel subfamily KQT member 1 (Homo sapiens), P51787; CHO-K1 KCNQ1, thallium flux FluxOR fluorescence; hits give high values; B-score at 10 µM; hit rate 0.35% among 310,000;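 active means fluorescence ratio B-score, a plate-corrected score, at least three library SD, with initial intensity B-score within 5 SD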
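Doses: Single concentration per compound, DMSO matched to controls | Test system: KCNQ1-transfected CHO-K1 cells | Timing: 90 min dye loading and 20 min compound exposure, both at room temperature | Measured by: Kinetic FluxOR thallium fluorescence, 10-s 1-Hz baseline, 110-s post-stimulus read | Medium: Assay buffer with matched DMSO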
Kir21 block – inhibitors of mouse Kir2.1 inward-rectifier potassium channel | Inward rectifier potassium channel 2 (Mus musculus), P35561 | HEK293-Kir2.1, FluxOR thallium flux fluorescence; hits give low values | B-score at 10 µM | hit rate 0.85% among 310,000 | AID 1672, 2009;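 active means fluorescence ratio B-score at or below minus 3 SD of library scores, with starting-brightness B-score within 2 SD, cut at about -4.2 in these data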;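 further: channel flux triggered by added potassium and thallium sulfate stimulus; B-score of peak minus minimum fluorescence over baseline after thallium stimulus; more negative B-score means stronger Kir2.1 block with less thallium influx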
hERG rescue – hERG rescue from dofetilide block, primary screen, cell-based, CHO-hERG, FluxOR thallium flux, dofetilide IC70; Voltage-gated inwardly rectifying potassium channel KCNH2 (Homo sapiens), Q12809; dofetilide IC70 present; activation (rescue from dofetilide block), less the hit threshold, % at 10 µM; hit rate 0.51% among 310,000; AID 1511, 2009;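 active means activation above the mean of controls blocked by dofetilide plus 5 SD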;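 further: thallium influx through hERG after potassium depolarization seen as dye fluorescence rise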
KCNQ1 block – inhibitors of human KCNQ1 channel, primary screen, cell-based, thallium flux, high-throughput. CHO-K1 KCNQ1, FluxOR thallium flux fluorescence; hits give high values. B-score at 10 µM. hit rate 1.3% among 310,000;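 active means compounds whose thallium flux B-score, printed positive for inhibition, exceeds three library SD while starting fluorescence stays within three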;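 further: channel opened by potassium depolarization with thallium stimulus after 20 min compound exposure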
KCNK9 block – KCNK9 potassium channel inhibitors, primary screen, HEK293 cells, thallium flux. Potassium channel subfamily K member 9 (Homo sapiens), Q9NPC2. FluxOR thallium flux fluorescence; hits give low values. B-score at 10 µM. hit rate 1.2% among 310,000. AID 488922, 2010;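 active means ratio B-score over 3 SD below the library mean, with starting fluorescence within 5 SD of its mean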;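 further: negative B-score means less thallium flux so channel inhibition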
The depositor's hits bear a star; i = inactive; x = not tested or not shown. Most compounds without a hit are left out; they make up all but 3.7% or so of the library.

SMILES	KCNK3 inh	KCNQ1 pot	Kir21 block	hERG rescue	KCNQ1 block	KCNK9 block
Cc1ccc(C2C(/C=C3/SC(=S)NC3=O)=C(c3cccs3)Oc3ccccc32)cc1 (stereo unspecified)	i	8*	0.44	-6.7	i	i
COC(=O)C(CC(C)C)NC(=O)c1ccc([N+](=O)[O-])c(C)c1 (stereo unspecified)	i	i	-0.55	4.6*	i	i
O=[N+]([O-])c1ccc(C2CC(c3ccccc3)=Nc3ccccc3S2)cc1 (stereo unspecified)	i	i	-0.82	-9.1	i	-7.93*
COc1ccc(CCNC(=O)CSc2ccsc2[N+](=O)[O-])cc1OC	i	i	-4.49*	-4.4	i	i
Cn1c(SCC(=O)N2c3ccccc3Sc3ccc(Cl)cc32)nnc1-c1ccco1	i	x	x	x	x	x
Cc1cc(C(=O)NC2CCCc3c2cnn3-c2ccc(C(C)(C)C)cc2)nn1C (stereo unspecified)	i	i	-0.84	-22.8	8*	i
O=C(COc1ccc(-c2nnco2)cc1)Nc1c(Cl)cccc1C(F)(F)F	i	i	0.59	-15.3	i	i
COc1cc(C(=S)N2CCOCC2)ccc1OC(=O)c1ccccc1	i	i	-5.11*	-13.1	i	i
Cc1ccc(C(=O)C(C)OC(=O)Cc2n[nH]c(=O)c3ccccc23)cc1 (stereo unspecified)	i	i	-1.42	-7.9	i	i
CCOc1ccccc1-c1nnc(SCC(=O)NC2(C#N)CCCC2)o1	i	x	x	x	x	x
Cc1nccn1CCN(C)Cc1cn(Cc2ccccc2)nc1-c1ccc2c(c1)OCO2	i	i	-5.48*	-13.6	i	i
Cc1cc(OCc2cccc(S(=O)(=O)N3CCOCC3)c2)ccc1Cl	-9.62*	x	x	x	x	x
CC1CC(C)CN(S(=O)(=O)c2ccc(C(=O)Nc3sccc3C(N)=O)cc2)C1 (stereo unspecified)	i	i	1.88	-9.6	i	i
CC1CNC(=S)N(c2ccccc2)C1=O (stereo unspecified)	i	x	x	x	x	x
O=C(Nc1ccc(NC(=O)C2CC2)nc1)c1cccnc1	i	i	-0.4	4.9*	i	i
Cc1ccc(-n2nnnc2/C=C\Nc2cc(C)on2)cc1	i	i	1.83	-3.7	i	i
CC1CCN(CCOCCOc2ccc(Br)cc2Cl)CC1	i	i	-7.59*	-15.6	i	i
Cc1ccc(C(=O)NC(=S)N(C)C2CCCCC2)cc1Br	i	16*	-0.29	1.8	i	i
O=C(NCCCl)Nc1ccc(Cl)c([N+](=O)[O-])c1	i	i	1.34	-14.8	10*	i
O=C(COc1ccc(Br)cc1)Nc1ccncc1	i	i	3.01	-13.4	i	i
COC(=O)c1ccccc1NC(=O)C1CCN(S(=O)(=O)c2cc(C)ccc2OC)CC1	i	i	0.8	-14.7	i	i
COc1ccc(/C=N\NC(=O)c2ccccc2OC)cc1COc1ccccc1C	i	i	1.82	-9.8	i	i
COc1ccc(CC(=O)Nc2c3c(nn2C(C)(C)C)CS(=O)(=O)C3)cc1	i	i	0.46	-6.3	i	i
CC(Oc1ccccc1)C(=O)N1CCCc2ccccc21 (stereo unspecified)	i	i	-5.45*	-9.4	i	i
OCCNCc1cc(Br)ccc1OCc1ccc(Cl)cc1	i	i	-4.95*	-23.7	i	i
SMILES	KCNK3 inh	KCNQ1 pot	Kir21 block	hERG rescue	KCNQ1 block	KCNK9 block
Cc1cccc(N2CCN(C(=O)CNC(=O)Cc3ccccc3)CC2)c1C	i	x	x	x	x	x
Cc1cc(C(=O)COC(=O)c2ccccc2O)c(C)n1Cc1cccs1	i	i	-0.61	-10.8	i	i
O=C(NCC1CC1(Cl)Cl)Nc1ccc(Cl)c(Cl)c1 (stereo unspecified)	i	i	0.38	-14.7	i	-8.42*
CCc1nnc(NC(=O)c2ccc(OC)c(S(=O)(=O)N3CCCC3)c2)s1	i	x	x	x	x	x
O=C(Nc1ccccc1N1CCCCC1)c1ccc(F)cc1	i	i	-0.01	-2.7	i	i
CCCCCn1c(CN2CCN(c3cccc(Cl)c3)CC2)nc2c1c(=O)n(C)c(=O)n2C	i	i	-0.14	-7.0	i	i
CCOC(=O)c1c(NC(=O)COC(=O)CCOc2ccccc2C)sc(C(=O)NC)c1C	i	i	0.23	-12.5	i	i
C=Cc1ccc(Cn2c(=O)n(CCCOC)c(=O)c3sccc32)cc1	i	i	-0.66	-7.2	i	i
CCCn1c(SCC(=O)N2CC(=O)Nc3ccccc32)nc2ccccc21	i	i	-6.88*	-10.4	i	i
Cc1cn(C2CC(O)C(CO)O2)c(=O)n(Cc2ccccc2)c1=O (stereo unspecified)	i	x	x	x	x	x
Cc1ccc(NC(=O)C(OC(=O)c2cnc(C)cn2)c2ccccc2)c([N+](=O)[O-])c1 (stereo unspecified)	i	i	0.7	-12.7	i	i
O=C(COC(=O)c1ccc(O)cc1)c1ccc(S(=O)(=O)N2CCCCC2)cc1	i	x	x	x	x	x
O=C(NCCCNC(=O)c1ccccn1)c1ccc(F)cc1	i	i	0.24	-0.1	i	i
CC(=O)N(Cc1cc2ccccc2[nH]c1=O)c1ccc(C)cc1	i	i	-0.71	-0.6	i	i
O=C(Nc1ccc(N2CCOCC2)cc1)c1cc2c(s1)CCCCC2	i	i	1.48	-6.8	i	i
O=C(c1ccncc1)N1N=C(c2ccc(Br)cc2)CC1c1ccccc1O (stereo unspecified)	i	i	0.28	-4.9	i	i
Cc1snnc1C(=O)NC(=S)Nc1ccccc1	i	9*	0.1	11.5*	i	i
CN(C)CCCOc1ccc2c(c1)Sc1ccccc1CC2=O	i	i	-4.23*	-6.7	i	i
Cc1ccc(S(=O)(=O)N2CCN(C(=O)CC(C)n3nc(C)c(Cl)c3C)CC2)cc1 (stereo unspecified)	i	i	-0.36	-4.0	i	i
COC(=O)c1cc(-c2ccc(S(=O)(=O)N3CCCC3)cc2)c(C(F)(F)F)s1	i	i	-1.41	-10.9	i	i
CC(CC(=O)OCC(=O)NCc1ccc(Cl)cc1)c1ccccc1 (stereo unspecified)	i	x	x	x	x	x
OC(CNCC(c1ccco1)N1CCCCC1)c1ccccc1 (stereo unspecified)	i	i	-2.67	5.9*	i	i
COC(=O)c1sccc1NC(=O)c1cc(-c2cc(C)ccc2C)nc2ccccc12	i	i	0.02	-16.0	i	i
N=c1n(CCN2CCCCC2)c2ccccc2n1CC(O)c1ccc(Cl)c(Cl)c1 (stereo unspecified)	i	i	-8.64*	-21.1	i	i
CCCCN(Cc1nc2ccccc2c(=O)[nH]1)C(=O)c1nn(C)c(=O)c2ccccc12	i	x	x	x	x	x
C=CC[n+]1c(C)csc1Nc1cccc(Br)c1	i	i	0.04	-14.5	i	-6.58*
